{"source": "paper PMC7359938", "about": "(Clinical and Translational Science, 2020)", "key": {"VMAT2": {"tested_on": "VMAT2", "conditions": "in vitro, rats; ref Teva Pharmaceuticals, data on file; cited from earlier work"}, "[1]": {"conditions": "cited from earlier work"}, "[2]": {"conditions": "pivotal randomized controlled study; cited from earlier work"}, "[3]": {"test": "Safety and tolerability evaluation", "type": "in vivo, human", "in_short": "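Fasted healthy men and women (21) received a single oral 25 mg dose with 250 mL water in a double-blind two-period crossover (5-day inpatient stays, ≥7-day washout). Safety covered everyone given at least one dose. Twelve-lead ECG was taken predose and at 1, 2 and 24 h. Hematology, serum chemistry and urinalysis were done at admission and at ~24 and 72 h after ≥10 h fasting. Results were summarized by treatment.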"}, "[4]": {"conditions": "Study AUS‐SD‐809‐CTP‐06, single 25 mg dose"}}, "data": [{"smiles": "COc1cc2c(cc1OC)[C@H]1CC(=O)[C@H](CC(C)C)CN1CC2", "note": "(racemic) [Tetrabenazine, cis‐rac –1,3,4,6,7,11b‐hexahydro‐9,10‐dimethoxy‐3‐(2‐methylpropyl)2H‐benzo[a]quinolizin‐2‐one]", "values": [{"measurement": "Effect of deuteration on binding to VMAT2", "setting": "VMAT2", "value": "did not change the binding"}, {"measurement": "BDDCS classification", "setting": "[1]", "value": "Class II"}, {"measurement": "Patients requiring dose reduction for intolerability", "setting": "[2]", "value": 44, "unit": "%"}, {"measurement": "Reported events of dizziness", "setting": "[3]; Study AUS‐SD‐809‐CTP‐06", "value": "three"}, {"measurement": "Number of subjects with at least one treatment‐emergent adverse event (TEAE)", "setting": "[3]; [4]", "value": 9}, {"measurement": "Percentage of subjects with at least one treatment‐emergent adverse event (TEAE)", "setting": "[3]; [4]", "value": 45, "unit": "%"}, {"measurement": "Subjects with headache", "setting": "[3]; [4]", "value": 15, "unit": "%"}, {"measurement": "Subjects with nausea", "setting": "[3]; [4]", "value": 15, "unit": "%"}, {"measurement": "Subjects with somnolence", "setting": "[3]; [4]", "value": 10, "unit": "%"}, {"measurement": "Tolerability of single doses", "setting": "[3]; both studies, incl. 14C‐labeled analogues", "value": "well‐tolerated"}, {"measurement": "Serious or severe TEAEs", "setting": "[3]; either study", "value": "no serious or severe TEAEs"}, {"measurement": "Clinical laboratory assessments, vital signs parameters, ECG measurements, physical examinations", "setting": "[3]; following either treatment", "value": "no clinically significant findings"}]}]}
